{
  "source": "paper PMC4814158",
  "about": "(MedChemComm, 2015)",
  "assay_type_in_all_cases": "in vitro ADME",
  "key": {"[1]": {"test_system": "glutathione-S-transferases (GSTs)", "experiment": "Glutathione conjugation in rat liver S9", "details": "rat enzymes", "method_in_brief": "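Rat liver S9 (10 mg/mL) in 0.1 M potassium phosphate, pH 7.4, with test compound 100 μM and MgCl2 1 mM (final), preincubated 5 min at 37 °C. Reaction started with glutathione 0.2 mM final. Controls: acetaminophen as positive, no-glutathione as negative. Samples taken over 0–120 min, quenched in cold methanol with internal standard. Parent measured by HILIC LC-MS/MS; % intact at 120 min vs time zero, mean ± %CV.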"}, "[2]": {"test_system": "uridine glucuronosyl transferases (UGTs)", "experiment": "Glucuronide conjugation in human liver S9 with UDPGA", "details": "human liver S9 + UDP glucuronic acid, 2 h"}, "[3]": {"test_system": "Phase II conjugative enzymes", "experiment": "Phase II conjugation reactions", "details": "rat enzymes (printed: rat microsomes)", "method_in_brief": "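Three rat liver S9 incubations in pH 7.4 phosphate at 37 °C, each with test compound 100 μM and MgCl2 1 mM. Glucuronidation used 2 mg/mL S9 activated with alamethicin on ice 15 min, plus UDPGA 5 mM. Sulfation used 2 mg/mL S9 plus PAPS 0.2 mM. Glutathione conjugation used 10 mg/mL S9 plus glutathione 0.2 mM. Parent loss by LC-MS/MS over 120 min.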"}, "[4]": {"test_system": "uridine glucuronosyl transferases (UGTs)", "experiment": "Glucuronide conjugation in rat liver S9 with UDPGA", "details": "rat liver S9 + UDP glucuronic acid, 2 h"}, "[5]": {"test_system": "sulfotransferases (SULTs)", "experiment": "Sulfoconjugation in rat liver S9 with PAPS", "details": "rat liver S9, 2 h", "method_in_brief": "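Sulfotransferase reaction in rat liver S9 (2 mg/mL), 0.1 M potassium phosphate pH 7.4, with 1 mM MgCl2 and test compound at 100 μM final. After 5 min preincubation at 37 °C, PAPS was added to 0.2 mM. Controls: 7-hydroxycoumarin as positive, PAPS-free as negative. Aliquots to 120 min stopped with ice-cold methanol plus internal standard. LC-MS/MS of parent; percent intact relative to time zero.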"}},
  "data": [
    {"compound": "CN[C@@H]1[C@H](O)[C@H](NC)[C@H]2O[C@]3(O)[C@H](O[C@@H]2[C@H]1O)O[C@H](C)C[C@H]3NC(=O)Cc1cc(Cl)ccn1", "note": "[Compound 1544]", "values": [
      {"measurement": "formation of glutathione conjugates (in words)", "setting": "[1]", "value": "formed glutathione conjugates"}
    ]},
    {"compound": "CN[C@@H]1[C@H](O)[C@H](NC)[C@H]2O[C@]3(O)[C@H](O[C@@H]2[C@H]1O)O[C@H](C)C[C@H]3NC(=O)Cc1ccc(O)cn1", "note": "[Compound 1810]", "values": [
      {"measurement": "% parent compound remaining intact", "setting": "[2]", "value": "above 93%"},
      {"measurement": "stability towards Phase II conjugative enzymes (in words)", "setting": "[3]", "value": "complete stability"},
      {"measurement": "% parent compound remaining intact", "setting": "[4]", "value": "above 93%"}
    ]},
    {"compound": "CN[C@@H]1[C@H](O)[C@H](NC)[C@H]2O[C@]3(O)[C@H](O[C@@H]2[C@H]1O)O[C@H](C)C[C@H]3NC(=O)Cc1ccc(Cl)cn1", "note": "[Compound 1599]", "values": [
      {"measurement": "stability towards Phase II conjugative enzymes (in words)", "setting": "[3]", "value": "complete stability"}
    ]},
    {"compound": "CN[C@@H]1[C@H](O)[C@H](NC)[C@H]2O[C@]3(O)[C@H](O[C@@H]2[C@H]1O)O[C@H](C)C[C@H]3NC(=O)Cc1cc(Cl)c(C)cn1", "note": "[Compound 1666]", "values": [
      {"measurement": "sulfoconjugation (in words)", "setting": "[5]", "value": "no metabolism"},
      {"measurement": "formation of glutathione conjugates (in words)", "setting": "[1]", "value": "formed glutathione conjugates"}
    ]},
    {"compound": "CN[C@@H]1[C@H](O)[C@H](NC)[C@H]2O[C@]3(O)[C@H](O[C@@H]2[C@H]1O)O[C@H](C)C[C@H]3NC(=O)Cc1cc(Cl)c(F)cn1", "note": "[Compound 1661]", "values": [
      {"measurement": "stability towards Phase II conjugative enzymes (in words)", "setting": "[3]", "value": "complete stability"}
    ]},
    {"compound": "CN[C@@H]1[C@H](O)[C@H](NC)[C@H]2O[C@]3(O)[C@H](O[C@@H]2[C@H]1O)O[C@H](C)C[C@H]3NC(=O)Cc1ccc(F)cn1", "note": "[Compound 1445]", "values": [
      {"measurement": "stability towards Phase II conjugative enzymes (in words)", "setting": "[3]", "value": "complete stability"}
    ]},
    {"compound": "CN[C@@H]1[C@H](O)[C@H](NC)[C@H]2O[C@]3(O)[C@H](O[C@@H]2[C@H]1O)O[C@H](C)C[C@H]3NC(=O)Cc1cc(Cl)c(OC)cn1", "note": "[Compound 1878]", "values": [
      {"measurement": "formation of glutathione conjugates (in words)", "setting": "[1]", "value": "formed glutathione conjugates"}
    ]}
  ]
}
